From ChEMBL document CHEMBL3808369, “Identification of Cyproheptadine as an Inhibitor of SET Domain Containing Lysine Methyltransferase 7/9 (Set7/9) That Regulates Estrogen-Dependent Transcription” (J Med Chem, 2016) come the findings set out here.

The target of assay [1] is T1, Histone-lysine N-methyltransferase SETD7 (Homo sapiens) (UniProt Q8WTS6).
T1 sequence (whole entry): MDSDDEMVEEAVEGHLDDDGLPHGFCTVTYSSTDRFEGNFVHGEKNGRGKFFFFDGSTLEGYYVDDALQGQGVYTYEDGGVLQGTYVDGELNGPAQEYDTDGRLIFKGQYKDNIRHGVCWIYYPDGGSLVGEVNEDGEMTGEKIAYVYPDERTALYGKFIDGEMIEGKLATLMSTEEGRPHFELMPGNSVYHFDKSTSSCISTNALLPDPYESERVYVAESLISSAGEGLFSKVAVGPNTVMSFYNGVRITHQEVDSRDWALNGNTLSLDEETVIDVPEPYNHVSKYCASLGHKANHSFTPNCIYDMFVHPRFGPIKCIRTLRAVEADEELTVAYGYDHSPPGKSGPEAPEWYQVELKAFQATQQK
The assay can be described thus: Inhibition of Set7/9 (unknown origin) expressed in Escherichia coli BL21 (DE3) by fluorogenic assay.

For the next assay, the system named is MCF7. Briefly: Effect on ERalpha expression in human MCF7 cells at 10 to 100 uM after 48 hrs by immunoblotting analysis. It is filed as functional, cell-based. In outline: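 MCF7 cells were treated with various concentrations for 48 h. Lysates were made in RIPA buffer with protease inhibitors, separated by SDS-PAGE, transferred to PVDF and immunoblotted for ERα with a rabbit polyclonal antibody. Detection was by chemiluminescence.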

In assay [2] the target is T1, Histone-lysine N-methyltransferase SETD7 (Homo sapiens). The assay can be described thus: Inhibition of Set7/9 in human MCF7 cells assessed as suppression of beta-estradiol-induced ERE promoter activation at 3 to 10 uM preincubated for 18 hrs followed by beta-estradiol addition measured after 24 hrs by luciferase reporter gene assay. It is filed as cell-based. Put shortly:
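MCF7 cells were switched to estrogen-free medium (phenol red-free RPMI, 10% charcoal-stripped FBS) for 3 days, then transfected with pGL4-3×ERE-TA2 and hRuc-TK. After 6 h, compound was added. After 18 h more, cells received ± 10 nM β-estradiol for 24 h. Dual-luciferase readout: firefly normalized to Renilla, given as fold over unstimulated cells. Four independent assays, SD.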
For orientation: In a reporter assay the amount or activity of a reporter protein is the signal.

Assay [3] shares this target. The assay can be described thus: Inhibition of Set7/9 in human MCF7 cells assessed as suppression of beta-estradiol-induced pS2 mRNA expression at 3 to 10 uM preincubated for 18 hrs followed by beta-estradiol addition measured after 24 hrs by RT-PCR analysis. It is filed as cell-based. The following applies: in the assay text read “preincubated for 24 hrs” for “preincubated for 18 hrs”. In outline: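 MCF7 cells in estrogen-free medium were treated with compound for 24 h, then with 10 nM β-estradiol plus compound for a further 24 h. pS2 and GAPDH mRNA levels were measured by semiquantitative RT-PCR.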

The target of assay [4] is T2, Histone-lysine N-methyltransferase SETD7 (Homo sapiens, UniProt Q8WTS6).
T2 sequence (Q8WTS6 whole entry): T1 sequence (whole entry)
Briefly: Inhibition of recombinant Set7/9 (unknown origin) expressed in Escherichia coli BL21 (DE3) using biotinylated histone H3-derived peptide/SAM as substrate by alphaLISA.

pIC50: −log10 of the molar value. Calls of active or inactive are those of the source. The rule behind the calls is not given here.

`O=C(c1ccc(F)cc1)C1CCN(CCn2c(=O)[nH]c3ccccc3c2=O)CC1`: the inhibition entry in assay [1] was “inactive”. Moreover, the result with MCF7 was inactive.

For `Cc1ccc(/C(=C\CN2CCCC2)c2ccccn2)cc1`, in assay [1], the inhibition entry is “inactive”. The outcome in the assay with MCF7 was inactive.

Consider `CC/C(=C(\c1ccccc1)c1ccc(OCCN(C)C)cc1)c1ccccc1`, for which the inhibition result in assay [2] and in assay [3] was “Active” each time.

On to `CC(=O)N1CCC(=C2c3ccccc3C=Cc3ccccc32)CC1`, for which the negative-log IC50 (pIC50) – broadly, the negative decadic logarithm of the IC50, by convention in mol/L – in assay [4] is less than 4.00.
